{"data": "Assay results from different studies", "HTR5A": "5-hydroxytryptamine receptor 5A (HTR5A, Homo sapiens, UniProt P47898)", "ABHD6": "Monoacylglycerol lipase ABHD6 (ABHD6, Homo sapiens, UniProt Q9BV23)", "note": "Protocols differ between the studies behind these lines."}
{"Compound": "CN1CCc2c(c3ccccc3n2Cc2ccccc2)C1", "target": "HTR5A", "assay": "ligand displacement, radioligand", "endpoint": "Ki", "result": "130 nM"}
{"Compound": "CN(Cc1ccc(NC(=O)C2=Cc3cc(-c4ccc(OCCCF)cc4)ccc3CCC2)cc1)C1CCOCC1", "target": "HTR5A", "assay": "ligand displacement, radioligand", "endpoint": "Ki", "result": "5010 nM"}
{"Compound": "CN(C(=O)Oc1nsnc1N1CCCCC1)C1CCCCCCC1", "target": "ABHD6", "assay": "enzyme activity, inhibitor, fluorescence", "setting": "lysate", "endpoint": "IC50", "result": "72 nM"}
{"Compound": "CNC(=O)c1cccc(-c2ccc(O[C@H]3O[C@H](CO)[C@@H](O)[C@H](O)[C@@H]3O)cc2)c1", "target": "Type 1 fimbrin D-mannose specific adhesin, N-terminal domain (fimH, Escherichia coli K-12, UniProt P08191)", "assay": "binding, BLI", "endpoint": "Kd", "result": "0.01 nM"}
{"Compound": "CN(C(=O)Oc1nsnc1N1CCCCC1)C1CCCCCC1", "target": "ABHD6", "assay": "enzyme activity, inhibitor, fluorescence", "setting": "lysate", "endpoint": "IC50", "result": "42.7 nM"}
{"Compound": "CNc1nc2cc(OCCCCN3CCN(c4cccc(Cl)c4Cl)CC3)ccc2s1", "target": "HTR5A", "assay": "ligand displacement, radioligand", "endpoint": "Ki", "result": "1300 nM"}
{"Compound": "O=C(COc1ccc2cc(C(=O)Nc3ccccc3)ccc2c1)NCc1ccc(OP(=O)(O)O)c(OP(=O)(O)O)c1", "target": "Signal transducer and activator of transcription 6, SH2 (Homo sapiens, UniProt P42226)", "assay": "ligand displacement, FP", "endpoint": "Ki", "result": "3470 nM"}
{"Compound": "O=C(Nc1cccc(-c2ccn3c(CC4CC4)nnc3c2C(F)(F)F)c1)c1ccc(S(=O)(=O)F)cc1", "target": "Metabotropic glutamate receptor 8 (GRM8, Homo sapiens, UniProt O00222)", "assay": "calcium signal, agonist", "endpoint": "EC50", "result": "> 50100 nM"}
{"Compound": "Cc1ccc(Cc2ccc3c(c2)CN(C(=O)[C@@H](N)Cc2c(C)cc(O)cc2C)CC3)cc1", "target": "Mu-type opioid receptor (Oprm1, Rattus norvegicus, UniProt P33535)", "assay": "ligand displacement, radioligand", "setting": "cell membranes", "endpoint": "Ki", "result": "114 nM"}
{"Compound": "CN(C(=O)Oc1nsnc1N1CCCCC1)c1ccc([N+](=O)[O-])cc1", "target": "ABHD6", "assay": "enzyme activity, inhibitor, fluorescence", "setting": "lysate", "endpoint": "IC50", "result": "1250 nM"}
{"Compound": "CC(=O)N[C@@H](Cc1ccccc1Cl)C(=O)N1CCC[C@H]1C(=O)N1CCC[C@H]1C(=O)N1CCC[C@H]1C(=O)N1CCC[C@H]1C(=O)O", "target": "Vasodilator-stimulated phosphoprotein (VASP, Homo sapiens, UniProt P50552)", "assay": "binding, fluorescence", "endpoint": "Kd", "result": "13000 nM"}
{"Compound": "COc1ccc(N(C)C(=O)Oc2nsnc2N2CCCCC2)cc1", "target": "ABHD6", "assay": "enzyme activity, inhibitor, fluorescence", "setting": "lysate", "endpoint": "IC50", "result": "263 nM"}
{"Compound": "CC(CCc1ccc(O)cc1)NCCc1ccc(O)c(O)c1 (stereo not shown)", "target": "D(4) dopamine receptor (DRD4, Homo sapiens, UniProt P21917)", "assay": "ligand displacement, radioligand", "endpoint": "IC50", "result": "2420 nM"}
